# From PubChem BioAssay
# Activity calls are given as the source filed them. Rule as the data show it, unless noted: active = inhibition above about 30%; inactive = the rest.
# Assays:
# [1] = reducers of endogenous Her2 protein level, primary screen, SKBR3 breast tumor cells, AlphaScreen, ATP viability (AID 461;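 active = Her2 level under about 52% in both replicate screens, with viability over 70% of control, limit read from the data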;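 as to Her2 level: lower value means less Her2 protein in the cells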;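 as to viability: percent of carrier control wells set as 100% viability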); settings: 18-24 h, measured here: SKBR3 viability, ATP luminescence, at 10 µM
# [2] = target: Receptor tyrosine-protein kinase erbB-2 (Homo sapiens) (UniProt P04626); assay: as above; settings: 18-24 h, at 10 µM, stronger effect = lower value
# Receptor tyrosine-protein kinase erbB-2 (Homo sapiens), sequence (P04626 whole entry, looked up): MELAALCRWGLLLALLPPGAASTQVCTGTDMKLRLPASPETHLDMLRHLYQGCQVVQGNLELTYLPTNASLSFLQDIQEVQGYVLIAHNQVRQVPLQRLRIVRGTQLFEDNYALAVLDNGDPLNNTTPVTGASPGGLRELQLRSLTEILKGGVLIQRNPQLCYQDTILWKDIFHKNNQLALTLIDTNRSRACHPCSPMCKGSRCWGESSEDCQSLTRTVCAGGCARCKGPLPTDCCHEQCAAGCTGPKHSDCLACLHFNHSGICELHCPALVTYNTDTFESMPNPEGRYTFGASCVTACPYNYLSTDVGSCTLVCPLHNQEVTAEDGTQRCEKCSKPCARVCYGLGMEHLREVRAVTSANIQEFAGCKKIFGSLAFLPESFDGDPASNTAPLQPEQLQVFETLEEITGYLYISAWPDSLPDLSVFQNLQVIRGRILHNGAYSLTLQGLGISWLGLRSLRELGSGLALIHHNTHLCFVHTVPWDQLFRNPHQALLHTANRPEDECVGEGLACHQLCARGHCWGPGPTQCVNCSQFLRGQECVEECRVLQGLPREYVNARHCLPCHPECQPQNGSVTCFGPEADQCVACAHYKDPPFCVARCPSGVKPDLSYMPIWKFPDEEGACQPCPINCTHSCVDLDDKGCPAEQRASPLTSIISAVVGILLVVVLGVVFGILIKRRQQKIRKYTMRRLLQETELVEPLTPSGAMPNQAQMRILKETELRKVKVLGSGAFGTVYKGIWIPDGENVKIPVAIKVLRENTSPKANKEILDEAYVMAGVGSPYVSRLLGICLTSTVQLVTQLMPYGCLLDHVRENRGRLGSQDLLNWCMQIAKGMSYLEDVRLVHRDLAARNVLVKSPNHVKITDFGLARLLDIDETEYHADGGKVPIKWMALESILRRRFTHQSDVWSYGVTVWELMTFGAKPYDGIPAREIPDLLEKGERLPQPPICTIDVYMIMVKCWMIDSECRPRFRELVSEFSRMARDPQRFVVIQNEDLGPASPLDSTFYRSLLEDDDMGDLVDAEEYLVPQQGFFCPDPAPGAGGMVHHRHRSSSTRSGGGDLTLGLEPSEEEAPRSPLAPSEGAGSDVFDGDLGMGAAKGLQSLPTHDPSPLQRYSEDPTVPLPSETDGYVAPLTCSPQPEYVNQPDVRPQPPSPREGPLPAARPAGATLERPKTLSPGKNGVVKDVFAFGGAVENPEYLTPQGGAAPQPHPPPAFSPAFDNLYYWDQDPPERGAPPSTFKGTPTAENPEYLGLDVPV
# [3] = SK-BR-3 cell growth inhibitors, pilot screen, 24 h, human (AID 572;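 active = viability at or below 10% of carrier control in both of two separate runs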;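 also: compound exposure lasted between 18 and 24 h rather than exactly 24 h; 100% = carrier-treated control wells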); settings: SK-BR-3 viability, CellTiter-Glo luminescence, at 10 µM, stronger effect = lower value
# [4] = HUVEC growth inhibition – cell-based, human, primary screen (AID 575;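 active = viability at or below 30% in both replicate assays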;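 also: 100% = median of untreated cell wells with 0.1% DMSO on each plate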); settings: HUVEC proliferation, CellTiter-Glo luminescence, 72 h; at 10 µM; stronger effect = lower value
# Procedure, shortened: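 material = primary HUVEC, no more than 12 passages | input = 1250 cells per well | controls = vehicle and MePR control wells | measured by = CTG luminescence | times = 72 h compound incubation | format = collagen-coated 384-well format | read-out = % viability vs DMSO wells | doses = single 10 µM dose, 0.1% DMSO, from 5x medium stock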
# [5] = growth inhibitors of H69AR lung tumor, primary screen, human, duplicate replicates (AID 580;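 active = viability at or under a set limit in both replicates, limit being median viability minus 3 SD, cut at about 48% in these data, passing the limit was not always enough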;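 also: 100% = mean luminescence of untreated wells and 0% = no signal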); settings: H69AR lung tumor cells viability, ATP luminescence, 72 h; at 10 µM; stronger effect = lower value
# [6] = reversal of MRP1-mediated doxorubicin resistance, pilot screen, H69AR cells, doxorubicin co-treatment (AID 601;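 active = viability loss from added drug above about 55%, and viability with drug at most 40%, in both replicates, limit read from the data, passing the limit was not always enough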); settings: CellTiter-Glo, 72 h, at 10 µM; for differential viability (reversal): stronger effect = higher value
# [7] = 384-well plate pilot, post-Golgi transport modulator project, inhibition of yeast transport mutant growth (AID 636; in the data active = inhibition above about 31%); settings: absorbance 615 nm, about 18 h, stronger effect = higher value
# [8] = growth suppression of yeast trafficking mutant, preliminary HTS, modulators of trafficking downstream of Golgi apparatus project, 1536-format plate, OD 615 nm (AID 637); settings: yeast transport mutant growth, absorbance 615 nm, 18 h; stronger effect = higher value
# [9] = H69AR cells + 2 uM doxorubicin, measured here: viability with 2 uM doxorubicin, stronger effect = lower value
# [10] = H69AR cells, compound alone cytotoxicity
Compound,viability [1] [%],Her2 level [2],viability [3],viability [4],viability [5],differential viability (reversal) ([6]; H69AR cells + 2 uM doxorubicin),"viability [6, 9] [%]","viability [6, 10] [%]",inhibition [7],inhibition [8]
O=C1c2oc3ccccc3c(=O)c2C(c2ccccn2)N1Cc1ccccc1 (stereo not given),91.5,110% (inactive),91.5% (inactive),95.6% (inactive),104% (inactive),9.52% (inactive),94.7,104,1.07% (inactive),-8.87% (inactive)
O=C(c1ccc(Cl)c(F)c1F)N1CCCC1,88.5,106% (inactive),88.5% (inactive),98.4% (inactive),102% (inactive),11.3% (inactive),90.7,102,-1.67% (inactive),-10.2% (inactive)
Cc1cc(-c2ccccc2)c2c3c(cn2n1)c(=O)n(C)c(=O)n3C,108,83% (inactive),108% (inactive),84.3% (inactive),75.6% (inactive),-0.565% (inactive),76.1,75.6,-2.37% (inactive),0.33% (inactive)
CCOC(=O)COc1ccc(C2NC(C(=O)O)CS2)cc1 (stereo not given),94.5,102% (inactive),94.5% (inactive),83.4% (inactive),102% (inactive),5.91% (inactive),96.3,102,-3.03% (inactive),-7.5% (inactive)
COc1ccc(Cn2nnnc2C(c2cc3cc(C)cc(C)c3[nH]c2=O)N2CCOCC2)cc1 (stereo not given),108,94.5% (inactive),108% (inactive),117% (inactive),99.4% (inactive),11.9% (inactive),87.4,99.4,-7.47% (inactive),0.32% (inactive)
O=C(O)CN(c1ccccc1)C1SC(=O)NC1=O (stereo not given),85.5,87.5% (inactive),85.5% (inactive),98.5% (inactive),86.8% (inactive),3.04% (inactive),83.8,86.8,-4.93% (inactive),2.79% (inactive)
CCOC(=O)c1ccc(NC(=O)NC(C)C2CCCO2)cc1 (stereo not given),97.5,96.5% (inactive),97.5% (inactive),108% (inactive),95.6% (inactive),5.2% (inactive),90.4,95.6,-1.32% (inactive),-7.94% (inactive)
COc1ccc(N2CCN(C(=O)C(OC(C)=O)c3ccccc3)CC2)cc1 (stereo not given),96.5,99% (inactive),96.5% (inactive),89.4% (inactive),97% (inactive),2.1% (inactive),94.9,97,-0.53% (inactive),-2.38% (inactive)
O=C(c1ccc(Cl)cc1)N(Cc1cccs1)C1CCS(=O)(=O)C1 (stereo not given),100,138% (inactive),100% (inactive),117% (inactive),89.2% (inactive),-8.41% (inactive),97.6,89.2,-3.29% (inactive),7.7% (inactive)
COc1ccc(C(=O)N2CCSC2=S)cc1OC,97.5,96% (inactive),97.5% (inactive),89.4% (inactive),82.1% (inactive),-11.5% (inactive),93.6,82.1,-2.21% (inactive),-1.67% (inactive)
O=C(COc1ccc(Cl)cc1)Nc1nc(-c2cccs2)cs1,96,74.5% (inactive),96% (inactive),79.9% (inactive),77.5% (inactive),-7.15% (inactive),84.6,77.5,3.55% (inactive),0.18% (inactive)
O=C(c1ccc2c(c1)c(=O)oc1ccccc12)N1CCCCC1,109,86% (inactive),109% (inactive),98.6% (inactive),101% (inactive),14.1% (inactive),87.3,101,-2.11% (inactive),3.17% (inactive)
CCN1C(=O)CC(C(=O)Nc2ccc(F)cc2)SC1=Nc1ccc2c(c1)OCO2 (stereo not given),136,97% (inactive),136% (inactive),79.7% (inactive),86.4% (inactive),6.02% (inactive),80.4,86.4,-2.53% (inactive),-1.61% (inactive)
Cc1c(C(=O)O)c(-c2ccccc2)nn1-c1ccccc1,103,104% (inactive),103% (inactive),96.9% (inactive),92.1% (inactive),4.64% (inactive),87.5,92.1,-2.99% (inactive),-2.3% (inactive)
COc1ccc(OC)c(C(=O)COC(=O)c2cc(C)oc2C)c1,112,71% (inactive),112% (inactive),62.9% (inactive),92.7% (inactive),4.87% (inactive),87.9,92.7,-7.33% (inactive),-4.92% (inactive)
Cc1sc2ncnc(OCC(=O)N3CCN(S(=O)(=O)c4ccc(Cl)cc4)CC3)c2c1C,92.5,86% (inactive),92.5% (inactive),89.2% (inactive),84.8% (inactive),0.87% (inactive),84,84.8,0.53% (inactive),-0.91% (inactive)
COC(=O)c1ccccc1S(=O)(=O)N(CCCN1CCOCC1)Cc1cccs1,111,110% (inactive),111% (inactive),91.8% (inactive),89.2% (inactive),-0.97% (inactive),90.2,89.2,-1.45% (inactive),5.4% (inactive)
CCC(=O)Nc1cc(C(=O)NCC2CCCN2CC)c(OC)cc1N(C)C (stereo not given),101,111% (inactive),101% (inactive),91.8% (inactive),114% (inactive),19.7% (inactive),93.9,114,-1.47% (inactive),-3.23% (inactive)
CCCN1C(=O)SC(CC(=O)Nc2ccc(Br)cc2)C1=O (stereo not given),105,112% (inactive),105% (inactive),77.7% (inactive),95.8% (inactive),4.58% (inactive),91.2,95.8,-2.24% (inactive),-8.41% (inactive)
CC(=O)c1cccc(N(CC(=O)N2CCCC2)S(C)(=O)=O)c1,91.5,93% (inactive),91.5% (inactive),99.3% (inactive),99.7% (inactive),5.66% (inactive),94.1,99.7,-6.67% (inactive),0.48% (inactive)
COc1ccc(OCc2cccc(C(=O)O)c2)cc1,105,78.5% (inactive),105% (inactive),75.7% (inactive),88.1% (inactive),7.06% (inactive),81,88.1,-4.47% (inactive),0.91% (inactive)
C1CCc2nnc(-c3nnc4n3CCCCC4)n2CC1,86.5,99.5% (inactive),86.5% (inactive),104% (inactive),93% (inactive),6.52% (inactive),86.4,93,-1.28% (inactive),1.67% (inactive)
COCCN(CC(=O)NCc1ccccc1)C(=O)CCC(=O)Nc1ccccn1,112,90.5% (inactive),112% (inactive),103% (inactive),92.9% (inactive),1.44% (inactive),91.5,92.9,-4.8% (inactive),1.94% (inactive)
Cn1c(=O)n(C)c2cc(CNc3ccc(N4CCOCC4)c(C(=O)O)c3)ccc21,107,89.5% (inactive),107% (inactive),113% (inactive),89.6% (inactive),-2.67% (inactive),92.2,89.6,-3.33% (inactive),0.49% (inactive)
Cc1ccccc1S(=O)(=O)Cc1ccc(C(=O)NCc2cccnc2)o1,93,83.5% (inactive),93% (inactive),97.8% (inactive),94.2% (inactive),6.61% (inactive),87.6,94.2,-1.84% (inactive),-2.91% (inactive)
Cc1nnc(SCc2cc(=O)[nH]c(N3CCCCC3)n2)s1,94,86.5% (inactive),94% (inactive),107% (inactive),94.1% (inactive),2.25% (inactive),91.9,94.1,-7.3% (inactive),-2.86% (inactive)
COCCNC(=O)c1ccc2c(c1)nc(C)n2-c1cccc(F)c1,129,79.5% (inactive),129% (inactive),92.7% (inactive),90.5% (inactive),-0.17% (inactive),90.6,90.5,-0.92% (inactive),4.35% (inactive)
O=C(O)C1CCCN1S(=O)(=O)c1ccc2ccccc2c1 (stereo not given),106,110% (inactive),106% (inactive),101% (inactive),95.6% (inactive),-12% (inactive),108,95.6,0.27% (inactive),9.51% (inactive)
Cc1noc(C)c1CSc1nnc(-c2ccncc2)n1-c1cccc(Cl)c1C,81.5,93.5% (inactive),81.5% (inactive),81% (inactive),88.4% (inactive),2.37% (inactive),86,88.4,-3.42% (inactive),-8.25% (inactive)
